Only some compounds are listed: those with a hit (about 3.4% of all), similar ones and a draw of the others.
TAAR1 antagonist: human TAAR1 antagonists, primary screen, Fluo-8 calcium fluorescence, CHO RD-HGA16 cells; antagonist; inhibition, % at 3 µM; AID 624466, 2012; 1.5% of 360,000 active;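 active = inhibition above a per-plate cutoff, the mean inhibition of test compounds on that plate plus 3 SD, cut at about 49% in these data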;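 note: 0% = DMSO plus EC80 beta-PEA response and 100% = DMSO alone without agonist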
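Test system: CHO RD-HGA16 cells bearing hTAAR1 | Reagent: β-PEA, EC80 | Compound dosing: 3 µM, single point | Schedule: Dye loading 75 min at 37 °C, then 30 min room temperature | Signal: Calcium fluorescence with Fluo-8 | Evaluation: Percent inhibition of PEA-evoked calcium signal, max/basal emission ratio | Control set: DMSO-only wells and EC80 β-PEA-stimulated wells | Repeats: Singlicate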
M1 antag: human M1 muscarinic receptor antagonists, primary screen, CHO-K1 cells, Fluo-8 calcium fluorescence, 1536-well; 1.3% of 360,000 active; AID 588852, 2011; CHO-K1 hM1, ACh EC80 antagonist; inhibition, % at 3 µM;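 active = percent inhibition above its own plate's cutoff, namely the mean of that plate's compound wells plus 3 SD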;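 note: peak over basal fluorescence ratio during 140 s after agonist addition; 0% = ACh EC80 plus DMSO and 100% = DMSO alone without agonist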
Target sequence (P11229 whole entry, looked up): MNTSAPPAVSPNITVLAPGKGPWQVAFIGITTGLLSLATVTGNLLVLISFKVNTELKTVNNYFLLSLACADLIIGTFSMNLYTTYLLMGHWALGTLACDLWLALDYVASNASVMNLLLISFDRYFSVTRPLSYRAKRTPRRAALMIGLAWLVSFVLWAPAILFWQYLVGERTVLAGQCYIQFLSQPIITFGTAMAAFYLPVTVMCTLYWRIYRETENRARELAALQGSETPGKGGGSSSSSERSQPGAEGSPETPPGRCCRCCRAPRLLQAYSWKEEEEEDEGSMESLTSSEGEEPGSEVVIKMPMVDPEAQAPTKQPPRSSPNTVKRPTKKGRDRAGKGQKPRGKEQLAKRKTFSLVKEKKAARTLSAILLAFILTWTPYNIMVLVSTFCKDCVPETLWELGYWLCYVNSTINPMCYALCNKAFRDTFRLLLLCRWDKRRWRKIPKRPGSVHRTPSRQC
TAAR1 agonist: human TAAR1 agonists, primary screen, Fluo-8 calcium fluorescence, CHO RD-HGA16 cells; activation, % at 3 µM; AID 624467, 2012; 0.99% of 360,000 active; vehicle wells 0%, saturating PEA agonist 100%;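 active = activation above the mean activation of all test compounds in the run plus 3 SD, cut at about 38% in these data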
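Benchmarks: low control DMSO, high control PEA (EC100); System: CHO RD-HGA16 cells carrying human TAAR1 plus Gα16; Detection: Fluo-8 fluorescence, 5 s baseline then 140 s kinetic read; Schedule: 17-24 h plating, Fluo-8 75 min 37 °C, 30 min RT; Read-out basis: % activation from peak over basal fluorescence ratio, DMSO-to-PEA scaled.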
M1 PAM: human M1 muscarinic receptor positive allosteric modulators, primary screen, CHO-K1 cells, Fluo-8 calcium fluorescence, 1536-well. AID 588819, 2011. activation, % at 3 µM. CHO-K1 hM1, ACh EC20; 0% = ACh EC20, 100% = maximal ACh. 0.088% of 360,000 active. Muscarinic acetylcholine receptor M1 (Homo sapiens), P11229; in the data active = activation above about 19%, passing the limit was not always enough
M1 ag: human M1 muscarinic receptor agonists, primary screen, Fluo-8 calcium fluorescence, CHO-K1 cells, HTS; Muscarinic acetylcholine receptor M1 (Homo sapiens), P11229; CHO-K1 hM1, agonist mode; 0% DMSO, 100% acetylcholine EC100; activation, % at 3 µM; 0.33% of 360,000 active; AID 588814, 2011;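 active = activation above the run's mean compound activation plus 3 SD, cut at about 16% in these data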;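 note: peak over basal fluorescence ratio within a 140 s kinetic read after compound addition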
TAAR1 ag confirm: human TAAR1 agonists, retest of hits, confirmation, Fluo-8 calcium fluorescence, CHO RD-HGA16 cells. scaled: DMSO 0%, maximal phenethylamine 100%. activation, % at 3 µM. shares compounds with TAAR1 agonist. 82% of 2,400 active;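 active = activation above a cutoff set at the run's mean compound activation plus 3 SD, cut at about 39% in these data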
Ga16 ag counter: nonselective calcium mobilization agonists, CHO-Ga16 cells, counter-screen for hTAAR1 agonist project, cell-based, fluorescence, CHO-Ga16 parental line. shares compounds with TAAR1 agonist. Fluo-8 calcium fluorescence; normalized to maximal ATP response, DMSO zero. activation, % at 3 µM. 50% of 2,400 active;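 active = activation above the run cutoff, the mean activation over all tested wells plus 3 SD, cut at about 12% in these data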;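 note: 0% = DMSO wells and 100% = maximal ATP response on the peak over basal ratio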
TAAR1 desens: TAAR1 desensitization by agonist hits, confirmation, counter-screen for TAAR1 agonist project, cell-based, fluorescence, tachyphylaxis; shares compounds with TAAR1 agonist; CHO RD-HGA16 hTAAR1, Fluo-8 calcium, beta-PEA response inhibition; inhibition, % at 3 µM; 46% of 2,400 active; AID 651951, 2012;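 active = inhibition above the run cutoff, the mean inhibition of all test compounds plus 3 SD, cut at about 49% in these data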;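 note: beta-PEA stimulus applied at its EC80; loss of beta-PEA calcium signal after compound pretreatment read as receptor desensitization; 0% = DMSO with beta-PEA at EC80 and 100% = DMSO alone without agonist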
Ga16 antag count: inhibition of ATP-evoked calcium response in CHO-Ga16 cells, counter-screen for TAAR1 agonist project, cell-based, fluorescence. 39% of 2,400 active. CHO-Ga16 ATP-induced calcium, Fluo-8 fluorescence. shares compounds with TAAR1 agonist. inhibition, % at 3 µM;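 active = inhibition above the plate's mean compound inhibition plus 3 SD, computed per plate, cut at about 22% in these data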;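 note: 0% = EC80 ATP with DMSO and 100% = DMSO wells without ATP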
* marks the source's active call; other numbers are inactive results; · = not tested or not shown.

SMILES	TAAR1 antagonist	M1 antag	TAAR1 agonist	M1 PAM	M1 ag	TAAR1 ag confirm	Ga16 ag counter	TAAR1 desens	Ga16 antag count
Nc1nc2ccccc2nc1N1CCCC1	-14.9	-5.6	5.6	3.8	-6.6	·	·	·	·
CCN(CC)S(=O)(=O)c1ccc(N2CCOCC2)c(NC(=O)c2ccc3ccccc3c2)c1	-11.4	-10.9	-1.3	9.4	-1.4	·	·	·	·
NC(=O)Nc1ccc(C(=O)OCC(=O)c2c[nH]c3ccccc23)cc1	3.5	-4.8	47.7*	1.9	-0.2	59.1*	0.5	14.9	12.9
NNC(=O)CNC(c1ccccc1)c1cc(Br)ccc1NC(=O)c1cccc(Cl)c1 (stereo unspecified)	21.2	-8.7	4.7	5.5	-7.0	·	·	·	·
O=C(Nc1cccs1)Nc1ccc(Br)cc1F	38.6	16.4	10.5	-10.4	-0.3	·	·	·	·
COc1ccc(Cc2nnc(SCC(=O)N3CCc4ccccc4C3)o2)cc1	-1.4	5.2	55.5*	8.8	-0.7	75.0*	2.3	12.3	9.8
Cc1ccccc1Oc1ccc(Oc2ccccc2C)nn1	28.0	-7.0	60.1*	7.0	-7.9	-2.3	0.3	-10.3	-2.0
O=C(CCCN1C(=O)c2ccccc2C1=O)N1CCc2ccccc2C1	20.9	-7.1	68.9*	9.8	-6.3	83.4*	0.2	45.7	10.9
Cn1cncc1C#Cc1ccc2cc(C(C)(C)O)oc(=O)c2c1	-5.2	-8.9	7.8	5.5	-1.8	·	·	·	·
COc1cc(CN2CCCC(C(=O)c3ccc(C(C)(C)C)cc3)C2)cc(OC)c1O (stereo unspecified)	-8.2	9.0	53.9*	-15.3	-9.6	18.3	9.1	-1.9	10.3
Cc1cc(C)nc(/N=C(\N)Nc2ccc(SC(F)F)cc2)n1	94.6*	31.3	101.9*	-27.6	19.1*	98.6*	63.1*	98.3*	69.4*
Cc1cccc(OCC(=O)N2CCc3ccccc3C2)c1	17.6	11.7	55.5*	-4.4	-3.5	69.4*	1.8	24.4	5.6
C[C@H](CO)N1C[C@H](C)[C@@H](CN(C)C(=O)Nc2ccc(-c3cccs3)cc2)OCc2cn(nn2)CCCC1=O	7.9	·	0.1	·	·	·	·	·	·
Cc1ccc2c(c1)[C@H]1[C@H](CO2)[C@H](c2ccccc2)[C@]2(C)C(=O)N(Cc3ccc(F)cc3)CC(=O)N12	34.1	10.1	61.5*	-1.1	3.9	28.8	19.0*	17.0	19.1
Cc1cccc(-c2ccc(NC(=O)C3CCN(CC4CC4)CC3)cc2)c1	0.0	4.6	11.2	-6.0	-8.7	·	·	·	·
COc1ccc(OCC(=O)N2CCc3ccccc3C2)cc1	·	-21.9	·	16.7	-2.0	·	0.0	·	10.6
